System: K562
Assay: Cell cycle arrest in human K562 cells assessed as accumulation at G0/G1 phase at 50 uM after 24 hrs by flow cytometry
Assay type: functional
How it was run: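 K-562 human leukemia cells were grown in RPMI 1640 with 10% fetal calf serum, glutamine and penicillin/streptomycin at 37 °C in 5% CO₂. Cells were exposed to compound at 50 µM for 24 h, then pelleted and PBS-washed. They were fixed in ice-cold ethanol for 30 min, treated with 1 mg/mL RNase A at 37 °C for 30 min, and stained with propidium iodide and Triton X-100 for 30 min at room temperature in the dark. Per-phase and sub-G1 percentages came from flow cytometry gating.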

Nc1ccccc1C#C/C=C\C#Cc1ccccc1C(F)(F)F
Activity: 6.7%
